The values below come from ChEMBL document CHEMBL1154422, “First characterization of heterogeneous resistance to imipenem in invasive nontypeable Haemophilus influenzae isolates” (2007).

Values after ≈ are worked out from the molar mass of the structure shown. Active and inactive are the calls of the source. The rule behind the calls is not given here.

Experiment [1] relates to Haemophilus influenzae. Put plainly: Antimicrobial activity against imipenem-susceptible Haemophilus influenzae Rd by Etest. The class given is functional. In a few lines:
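Etest MIC on HTM agar per CLSI, inoculum 3 × 10^8 to 4 × 10^8 CFU/ml, with strains grown on Vitox-supplemented chocolate agar at 37°C with 5% CO2. Imipenem and ampicillin MICs were tested in triplicate on separate days and reported as the range. ATCC 49247 and ATCC 10211 were the quality controls.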

Experiment [2] has as its system Haemophilus influenzae. Put plainly: Antimicrobial activity against imipenem-susceptible invasive nontypeable Haemophilus influenzae isolate 187 by Etest. In kind it is functional. In a few lines: (§1)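 Imipenem MIC read by Etest on Haemophilus test medium (HTM) agar following CLSI guidelines; inoculum about 3 × 10^8 to 4 × 10^8 CFU/ml. H. influenzae ATCC 49247 and ATCC 10211 served as quality controls. Interpretation used CLSI breakpoints. Strains were maintained on Vitox-supplemented chocolate agar at 37°C with 5% CO2.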

The subject of experiment [3] is Haemophilus influenzae. Put plainly: Antimicrobial activity against imipenem-susceptible invasive nontypeable Haemophilus influenzae isolate 244 by Etest. The class given is functional. In a few lines:
as §1

Experiment [4] concerns Haemophilus influenzae. Put plainly: Antimicrobial activity against Haemophilus influenzae Rd transformed with ftsI gene from imipenem-resistant invasive nontypeable Haemophilus influenzae isolate 183 by Etest. In kind it is functional. The method in brief: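 Recipient strain Rd (ATCC 51907) was electroporated with the PCR-amplified full-length ftsI gene plus flanking DNA from strain 183, then selected on HTM agar with 4 μg/ml imipenem. Imipenem MIC was then read by Etest on HTM agar per CLSI, in triplicate on separate days, and reported as a range.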

The subject of experiment [5] is Haemophilus influenzae. Put plainly: Antimicrobial activity against imipenem-resistant invasive nontypeable Haemophilus influenzae isolate 183 by Etest. In kind it is functional. In a few lines: as §1
Experiment [6] concerns Haemophilus influenzae. Put plainly: Antimicrobial activity against imipenem-resistant invasive nontypeable Haemophilus influenzae isolate 184 by Etest. The class given is functional. The method in brief: as §1
In experiment [7] the test system is Haemophilus influenzae. Put plainly: Antimicrobial activity against imipenem-susceptible invasive nontypeable Haemophilus influenzae isolate 251 by Etest. The class given is functional. The method in brief:
(§2)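 Etest MIC on Haemophilus test medium (HTM) agar plates following CLSI guidelines, with a high inoculum (3 × 10^8 to 4 × 10^8 CFU/ml). Strains were maintained on Vitox-supplemented chocolate agar at 37°C with 5% CO2. H. influenzae ATCC 49247 and ATCC 10211 served as quality controls. Interpretation used CLSI breakpoints.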

Experiment [8] has as its system Haemophilus influenzae. Put plainly: Antimicrobial activity against imipenem-susceptible invasive nontypeable Haemophilus influenzae isolate 248 by Etest. In kind it is functional. The method in brief:
as §1

For experiment [9], the system named is Haemophilus influenzae. Put plainly: Antimicrobial activity against imipenem-resistant invasive nontypeable Haemophilus influenzae isolate 184 by Etest in presence of 0.390 uM efflux pump inhibitor carbonyl cyanide m-chlorophenyl-hydrazone. The class given is functional, organism-based. In a few lines:
(§3)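 CCCP was made up as a 100 mM DMSO stock and added to HTM agar at final 3.12, 1.56, 0.781 or 0.390 μM. Imipenem Etest was run on these plates per CLSI on HTM agar.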

The test system of experiment [10] is Haemophilus influenzae. Put plainly: Antimicrobial activity against imipenem-resistant invasive nontypeable Haemophilus influenzae isolate 183 at 1.56 uM by Etest. In kind it is functional, organism-based. In a few lines:
as §3

Experiment [11] has as its system Haemophilus influenzae. Put plainly: Antimicrobial activity against imipenem-resistant invasive nontypeable Haemophilus influenzae isolate 183 by Etest in presence of 0.390 uM efflux pump inhibitor carbonyl cyanide m-chlorophenyl-hydrazone. In kind it is functional, organism-based. The method in brief:
as §3

Experiment [12] concerns Haemophilus influenzae. Put plainly: Antimicrobial activity against imipenem-resistant invasive nontypeable Haemophilus influenzae isolate 184 at 1.56 uM by Etest. In kind it is functional, organism-based. The method in brief: as §3
Experiment [13] concerns Haemophilus influenzae. Put plainly: Antimicrobial activity against imipenem-resistant invasive nontypeable Haemophilus influenzae isolate 183 by standard broth dilution method. The class given is functional. In a few lines: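 Imipenem MIC by CLSI standard broth dilution method; inoculum 5 × 10^5 CFU/ml.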
Experiment [14] relates to Haemophilus influenzae. Put plainly: Antimicrobial activity against imipenem-resistant invasive nontypeable Haemophilus influenzae isolate 184 by Etest in presence of 0.781 uM efflux pump inhibitor carbonyl cyanide m-chlorophenyl-hydrazone. The class given is functional, organism-based. In a few lines: as §3
In experiment [15] the test system is Haemophilus influenzae. Put plainly: Antimicrobial activity against imipenem-resistant invasive nontypeable Haemophilus influenzae isolate 183 by Etest in presence of 0.781 uM efflux pump inhibitor carbonyl cyanide m-chlorophenyl-hydrazone. In kind it is functional, organism-based. In a few lines:
as §3

In experiment [16] the test system is Haemophilus influenzae. Put plainly: Antimicrobial activity against imipenem-resistant invasive nontypeable Haemophilus influenzae isolate 184 by standard broth dilution method. In kind it is functional. In a few lines:
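Broth dilution MIC per CLSI standard procedure. Inoculum 5 × 10^5 CFU/ml, lower than the Etest inoculum. Strain first grown on Vitox-supplemented chocolate agar at 37°C with 5% CO2. Beta-lactamase checked by nitrocefin stick test.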
A general note: In broth dilution the organism is exposed to a series of concentrations in liquid medium.

In experiment [17] the test system is Haemophilus influenzae. Put plainly: Antimicrobial activity against Haemophilus influenzae ATCC 10211 by Etest. The class given is functional. In a few lines: as §2

For `CC1(C)S[C@@H]2[C@H](NC(=O)[C@H](N)c3ccccc3)C(=O)N2[C@H]1C(=O)O` [AMPICILLIN], the MIC was 0.064 µg/mL (≈ 0.183 µM) in experiment [1]; 0.19 µg/mL (≈ 0.544 µM) in experiment [2]; 0.25 µg/mL (≈ 0.715 µM) in experiment [3]; 0.38 µg/mL (≈ 1.09 µM) in experiment [4]; 0.75 µg/mL (≈ 2.15 µM) in [5]; 0.5 µg/mL (≈ 1.43 µM) in [6]. For the same compound, the MIC in [7] and in experiment [8] was 0.125 µg/mL (≈ 0.358 µM) in each case.

For the compound `CO/N=C(\C(=O)N[C@@H]1C(=O)N2C(C(=O)O)=C(COC(C)=O)CS[C@H]12)c1csc(N)n1` [CEFOTAXIME], the MIC amounted to 0.5 µg/mL (≈ 1.1 µM) in [1]; 0.047 µg/mL (≈ 0.103 µM) in experiment [2]; 0.016 µg/mL (≈ 0.0351 µM) in [3]; 0.047 µg/mL (≈ 0.103 µM) in [5]; 0.125 µg/mL (≈ 0.274 µM) in experiment [6]; 0.016 µg/mL (≈ 0.0351 µM) in [7]. In addition, the MIC in [8] was 0.016 µg/mL (≈ 0.0351 µM).

On to `CO/N=C(\C(=O)N[C@@H]1C(=O)N2C(C(=O)O)=C(CSc3nc(=O)c(O)nn3C)CS[C@H]12)c1csc(N)n1` [CEFTRIAXONE], for which the MIC in experiment [1] was less than 0.016 µg/mL; in experiment [4] it was less than 0.016 µg/mL; in experiment [5] it was 0.032 µg/mL (≈ 0.0577 µM).

As for `O=C(N[C@H](CO)[C@H](O)c1ccc([N+](=O)[O-])cc1)C(Cl)Cl` [CHLORAMPHENICOL], the MIC in experiment [2] was 0.38 µg/mL (≈ 1.18 µM); in [3] it was 0.38 µg/mL (≈ 1.18 µM); in experiment [5] it was 0.38 µg/mL (≈ 1.18 µM); in experiment [6], 0.5 µg/mL (≈ 1.55 µM); in experiment [7], 0.25 µg/mL (≈ 0.774 µM); in experiment [8] it was 0.38 µg/mL (≈ 1.18 µM).

As for `C[C@@H](O)[C@H]1C(=O)N2C(C(=O)O)=C(SCCNC=N)C[C@H]12` [IMIPENEM ANHYDROUS], the outcome in experiment [9], in experiment [11], in experiment [14] and in experiment [15] was Active. For the same compound, the result in [10] and in [12] was inactive. The MIC in [1] was 0.38 µg/mL (≈ 1.27 µM); in [2] it was 1.5 µg/mL (≈ 5.01 µM); in experiment [3] it was 0.5 µg/mL (≈ 1.67 µM); in [13], 2 µg/mL (≈ 6.68 µM); in experiment [4], 4 µg/mL (≈ 13.4 µM); in experiment [5] it was not below 32 µg/mL. In addition, the MIC is 1 µg/mL (≈ 3.34 µM) in [16]; 1.5 µg/mL (≈ 5.01 µM) in experiment [17]; not below 32 µg/mL in experiment [6]; 0.5 µg/mL (≈ 1.67 µM) in experiment [7]; 0.25 µg/mL (≈ 0.835 µM) in experiment [8].
